Assay results: ChEMBL document CHEMBL3526015, “Metabolism of the c-Fos/activator protein-1 inhibitor T-5224 by multiple human UDP-glucuronosyltransferase isoforms” (Drug Metab Dispos, 2011)

Columns and labels:
[1] = Drug metabolism assessed as human CYP2D6*1-mediated metabolite formation at 2 uM after 30 mins by HPLC method; format: ADME; conditions: 0.5 h
How it was run: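 Each recombinant human P450 was used at 50 pmol/mL with an NADPH-generating system and 2 μM 14C-T-5224 (0.5% DMSO final). Buffer was 100 mM Tris-HCl pH 7.5, except 100 mM potassium phosphate pH 7.4 for CYP2A6 and CYP2C9*1. Incubation ran 30 min at 37°C and was stopped with acetonitrile/methanol. Radioactive metabolite peaks were detected by C18 HPLC.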

[2] = target: T1, UDP-glucuronosyltransferase 1A3 (Homo sapiens, UniProt P35503); assay: Drug metabolism assessed as Vmax/Km ratio for human UGT1A3-mediated T-5224 hydroxyl O-glucuronide formation per mg protein after 10 to 60 mins in presence of UDP-glucuronic acid by HPLC method; format: ADME; conditions: recombinant enzyme
T1 sequence (P35503 whole entry): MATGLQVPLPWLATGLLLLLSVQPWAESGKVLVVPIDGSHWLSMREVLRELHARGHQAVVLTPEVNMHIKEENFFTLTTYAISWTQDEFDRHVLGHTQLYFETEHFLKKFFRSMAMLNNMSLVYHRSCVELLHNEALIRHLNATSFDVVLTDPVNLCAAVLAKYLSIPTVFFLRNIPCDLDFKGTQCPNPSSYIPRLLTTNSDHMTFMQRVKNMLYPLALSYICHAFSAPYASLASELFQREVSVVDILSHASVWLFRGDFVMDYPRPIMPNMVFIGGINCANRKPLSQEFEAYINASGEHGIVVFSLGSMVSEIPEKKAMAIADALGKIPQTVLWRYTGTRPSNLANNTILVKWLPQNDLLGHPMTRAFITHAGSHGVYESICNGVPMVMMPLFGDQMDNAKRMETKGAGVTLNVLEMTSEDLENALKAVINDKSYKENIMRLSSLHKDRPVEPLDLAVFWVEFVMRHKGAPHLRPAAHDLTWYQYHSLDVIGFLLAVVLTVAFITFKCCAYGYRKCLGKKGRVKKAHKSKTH
How it was run: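 Kinetics used recombinant UGT1A1, 1A3 or 1A8 (0.1 mg protein/mL) with T-5224 at 1–50 μM, 2 mM UDPGA and 60 min at 37°C, in triplicate. G2/G3 were measured by HPLC at 290 nm and fitted to a substrate-inhibition model (Vmax, Km, Ksi). UGT content was quantified by immunoblot, and kcat = Vmax/E0 was derived from it.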

[3] = target: T2, UDP-glucuronosyltransferase 1A1 (Homo sapiens, UniProt P22309); assay: Substrate inhibition of human UGT1A1-mediated T-5224 acyl O-glucuronide formation after 10 to 60 mins in presence of UDP-glucuronic acid by HPLC method; format: ADME
T2 sequence (P22309 whole entry): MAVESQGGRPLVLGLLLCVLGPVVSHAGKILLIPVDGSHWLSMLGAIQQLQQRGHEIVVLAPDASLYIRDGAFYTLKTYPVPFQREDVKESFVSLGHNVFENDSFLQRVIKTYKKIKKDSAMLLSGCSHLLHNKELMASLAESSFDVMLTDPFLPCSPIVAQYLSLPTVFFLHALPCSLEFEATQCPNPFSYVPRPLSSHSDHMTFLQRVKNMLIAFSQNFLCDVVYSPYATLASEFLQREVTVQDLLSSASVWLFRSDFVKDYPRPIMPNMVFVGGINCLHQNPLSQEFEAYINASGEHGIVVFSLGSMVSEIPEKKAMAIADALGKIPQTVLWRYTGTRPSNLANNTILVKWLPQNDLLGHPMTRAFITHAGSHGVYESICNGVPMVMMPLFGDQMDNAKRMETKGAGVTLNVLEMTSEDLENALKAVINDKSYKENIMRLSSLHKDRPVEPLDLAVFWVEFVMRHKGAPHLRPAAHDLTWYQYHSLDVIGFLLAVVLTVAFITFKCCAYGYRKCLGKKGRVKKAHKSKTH
How it was run: (§1)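 Recombinant human UGT1A1, UGT1A3 or UGT1A8 from baculovirus-infected insect cells (0.1 mg protein/mL) in 50 mM Tris-HCl pH 7.5, 8 mM MgCl2, alamethicin, 2% DMSO. T-5224 at 1–50 μM with 2 mM UDPGA for 60 min at 37°C. HPLC with UV at 290 nm. Triplicates fitted to a substrate-inhibition model. kcat uses UGT content quantified by immunoblot against recombinant UGT1A1/UGT2B4 standards.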

[4] = target: T2, UDP-glucuronosyltransferase 1A1; assay: Substrate inhibition of human UGT1A1-mediated T-5224 hydroxyl O-glucuronide formation after 10 to 60 mins in presence of UDP-glucuronic acid by HPLC method; format: ADME; how it was run: as §1
[5] = target: T3, UDP-glucuronosyltransferase 1A8 (Homo sapiens, UniProt Q9HAW9); assay: Substrate inhibition of human UGT1A8-mediated T-5224 hydroxyl O-glucuronide formation after 10 to 60 mins in presence of UDP-glucuronic acid by HPLC method; format: ADME; how it was run: as §1
T3 sequence (Q9HAW9 whole entry): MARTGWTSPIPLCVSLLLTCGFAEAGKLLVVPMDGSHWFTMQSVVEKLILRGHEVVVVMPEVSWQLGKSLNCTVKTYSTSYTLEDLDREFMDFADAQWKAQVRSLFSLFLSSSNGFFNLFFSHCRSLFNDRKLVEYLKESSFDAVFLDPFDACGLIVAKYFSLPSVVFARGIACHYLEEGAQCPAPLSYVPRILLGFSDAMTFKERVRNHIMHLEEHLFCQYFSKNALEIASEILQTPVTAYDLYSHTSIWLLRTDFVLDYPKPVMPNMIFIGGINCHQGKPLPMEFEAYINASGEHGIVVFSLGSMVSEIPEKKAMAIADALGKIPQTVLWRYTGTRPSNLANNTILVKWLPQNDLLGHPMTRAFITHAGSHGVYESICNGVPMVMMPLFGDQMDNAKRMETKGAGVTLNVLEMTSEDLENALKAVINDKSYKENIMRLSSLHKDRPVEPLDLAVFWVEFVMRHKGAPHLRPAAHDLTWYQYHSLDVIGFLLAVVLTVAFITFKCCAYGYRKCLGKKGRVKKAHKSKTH

[6] = Substrate inhibition of T-5224 acyl O-glucuronide formation in human intestinal microsomes after 10 to 60 mins by HPLC method; set-up: species or system Intestine, Microsome
How it was run: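 Pooled liver (0.5 mg protein/mL) or intestinal (0.25 mg protein/mL) microsomes in 50 mM Tris-HCl pH 7.5, 8 mM MgCl2, alamethicin, 2% DMSO. T-5224 at 1–50 μM, 5 min preincubation at 37°C, started with 2 mM UDPGA. Incubated 10 min, or 20 min for intestinal microsomes at 1–5 μM. Acetonitrile stop, glucuronides by HPLC at 290 nm. Triplicates fitted to a substrate-inhibition model.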

Liver microsome = assay: Drug metabolism in human liver microsomes assessed as T-5224 acyl O-glucuronide formation per mg protein after 10 to 60 mins by HPLC method; format: ADME
How it was run: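 Pooled liver microsomes (0.5 mg/mL) were incubated 10 min. Pooled intestinal microsomes (0.25 mg/mL) ran 10 min at T-5224 10–50 μM and 20 min at 1–5 μM. Buffer was 50 mM Tris-HCl pH 7.5 with 8 mM MgCl2, alamethicin and 2 mM UDPGA, at 37°C, in triplicate. Glucuronides G2/G3 were read by HPLC at 290 nm and fitted for Vmax/Km.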

Drug metabolism [1]: metabolite_not_detected
Vmax/Km [2]: 47.5 µL/min
Ki [3]: 1.54 µM
Ki [4]: 4.67 µM
Ki [5]: 3.64 µM
Ki [6]: 2.64 µM
Vmax (Liver microsome): 217 pmol/min
SMILES: O=C(O)CCc1cc(C(=O)c2ccc(OC3CCCC3)cc2O)ccc1OCc1ccc2c(O)noc2c1
